{"data": "Published values collected from several papers", "target": "Maternal embryonic leucine zipper kinase (MELK, Homo sapiens, UniProt Q14680)", "note": "Each line is one published result; the experiments were not run side by side."}
{"Structure (SMILES)": "COc1cc2ncnc(Nc3ccc(Oc4ccccc4)cc3C)c2cc1OC", "test": "enzyme activity, inhibitor", "conditions": "1 µM", "measurement": "inhibition", "result": "0%"}
{"Structure (SMILES)": "CC(C)(O)[C@H]1CC[C@H](Nc2ccc3ncc(-c4cccc(C(F)(F)F)c4)n3n2)CC1", "test": "enzyme activity, inhibitor", "conditions": "1 µM", "measurement": "remaining activity", "result": "86.3%"}
{"Structure (SMILES)": "CC(C)(C)c1nc2c3cc[nH]c(=O)c3c3cc(F)ccc3c2[nH]1", "test": "cell-free assay", "conditions": "0.5 µM", "measurement": "remaining signal", "result": "5.23%"}
{"Structure (SMILES)": "CCS(=O)(=O)c1cc2cc(C[C@@](O)(CC(C)(C)c3ccc(F)cc3C(N)=O)C(F)(F)F)[nH]c2cn1", "test": "cell-free assay, competition with immobilised ligand", "conditions": "1 µM", "measurement": "remaining binding", "result": "100%"}
{"Structure (SMILES)": "Cc1ccc(NC(=O)c2ccc(C)c(C(F)(F)F)c2)cc1C#Cc1nn(C2CCC(O)CC2)c2ncnc(N)c12 (centres unmarked)", "test": "cell-free assay", "conditions": "10 µM", "measurement": "remaining signal", "result": "23%"}
{"Structure (SMILES)": "Cc1ccc(C(=O)Nc2ccc(CN3CCN(C)CC3)c(C(F)(F)F)c2)cc1C#Cc1cnc2cccnn12", "test": "enzyme activity, inhibitor", "conditions": "23.5 nM", "measurement": "remaining activity", "result": "61%"}
{"Structure (SMILES)": "CCN(CC)CCNC(=O)c1c(C)[nH]c(/C=C2\\C(=O)Nc3ccc(F)cc32)c1C", "test": "enzyme activity, inhibitor", "conditions": "10 µM", "measurement": "inhibition", "result": "99%"}
{"Structure (SMILES)": "CNC(=O)Nc1ccc2c(c1)[C@@]1(CC2)OC(=O)N(CC(=O)N(Cc2ccc(F)cc2)[C@@H](C)C(F)(F)F)C1=O", "test": "cell-free assay, competition with immobilised ligand", "conditions": "1 µM", "measurement": "remaining binding", "result": "100%"}
{"Structure (SMILES)": "COc1cc(/C=C/C(=O)CC(=O)/C=C/c2ccc(O)c(OC)c2)ccc1O", "test": "enzyme activity, inhibitor", "conditions": "1 µM", "measurement": "activity vs control", "result": "74%"}
{"Structure (SMILES)": "C[C@@]1(Cc2ccc(C#N)cc2)C(=O)N(c2cc(Cl)cc(Cl)c2)c2ncc(C(=O)NC3(c4nc(C5CCC5)no4)CC3)n21", "test": "cell-free assay, competition with immobilised ligand", "conditions": "1 µM", "measurement": "remaining binding", "result": "89%"}
{"Structure (SMILES)": "FC(F)(F)Oc1cccc(-c2cnc3ccc(-c4ccncc4)nn23)c1", "test": "enzyme activity, inhibitor, radiometric", "conditions": "5 µM", "measurement": "activity vs control", "result": "77%"}
{"Structure (SMILES)": "Cc1ccc(Nc2nccc(N(C)c3ccc4c(C)n(C)nc4c3)n2)cc1S(N)(=O)=O", "test": "enzyme activity, inhibitor", "conditions": "0.3 µM", "measurement": "inhibition", "result": "7%"}
{"Structure (SMILES)": "CN(c1ncccc1CNc1nc(Nc2ccc3c(c2)CC(=O)N3)ncc1C(F)(F)F)S(C)(=O)=O", "test": "enzyme activity, inhibitor", "conditions": "1 µM", "measurement": "inhibition", "result": "90.4%"}
{"Structure (SMILES)": "CC(=O)Nc1c(C(C)=O)c(=O)n(C)c2nc(-c3ccc(Cl)cc3Cl)c(-c3ccc(Cl)cc3)cc12", "test": "cell-free assay, competition with immobilised ligand", "conditions": "1 µM", "measurement": "remaining binding", "result": "100%"}
{"Structure (SMILES)": "O=C(Nc1cnn(-c2csc(C(=O)NC3COC3)c2)c1)Nc1c(F)cccc1Cl", "test": "enzyme activity, inhibitor", "conditions": "5 µM", "measurement": "remaining activity", "result": "61.4%"}
{"Structure (SMILES)": "CNC(=O)c1cc(Oc2ccc(NC(=O)Nc3ccc(Cl)c(C(F)(F)F)c3)cc2)ccn1", "test": "enzyme activity, inhibitor", "conditions": "0.3 µM", "measurement": "inhibition", "result": "4%"}
{"Structure (SMILES)": "CCOC(=O)c1cc2cc(-c3cc(C(=O)NCc4ccc(C(=O)O)cc4)nn3C)ccc2[nH]1", "test": "cell-free assay, competition with immobilised ligand", "conditions": "0.1 µM", "measurement": "remaining binding", "result": "100%"}
{"Structure (SMILES)": "C#Cc1cccc(Nc2ncnc3cc(OCCOC)c(OCCOC)cc23)c1", "test": "cell-free assay", "conditions": "0.5 µM", "measurement": "remaining signal", "result": "88.6%"}
{"Structure (SMILES)": "FC(F)c1nc2ccccc2n1-c1nc(N2CCOCC2)nc(N2CCOCC2)n1", "test": "enzyme activity, inhibitor", "conditions": "10 µM", "measurement": "remaining activity", "result": "91%"}
{"Structure (SMILES)": "COc1cc(Nc2cnc(C#N)c(O[C@H](C)CN(C)C)n2)ncc1-c1cnn(C)c1", "test": "enzyme activity, inhibitor, radiometric", "conditions": "10 µM", "measurement": "remaining activity", "result": "62%"}
{"Structure (SMILES)": "C[C@H](c1cccc(C#N)c1)n1cc(Cl)cc(C(N)=O)c1=N", "test": "cell-free assay, competition with immobilised ligand", "conditions": "1 µM", "measurement": "remaining binding", "result": "74%"}
{"Structure (SMILES)": "COc1cc(Cl)c(C(=O)N[C@@H](CN[C@H]2CC[C@@H](N)CC2)Cc2ccc(C#N)cc2)cc1-c1ccc(CN[C@H](C)c2ccc(C)cc2)o1", "test": "enzyme activity, inhibitor", "conditions": "1 µM", "measurement": "remaining activity", "result": "98%"}
{"Structure (SMILES)": "Nc1nc(Nc2ccccc2)sc1C(=O)c1c(F)cccc1F", "test": "enzyme activity, inhibitor", "conditions": "10 µM", "measurement": "remaining activity", "result": "47%"}
{"Structure (SMILES)": "Cc1sc(C(=O)NC2COC2)cc1-n1cc(NC(=O)Nc2c(F)cccc2Cl)cn1", "test": "enzyme activity, inhibitor", "conditions": "10 µM", "measurement": "remaining activity", "result": "103%"}
{"Structure (SMILES)": "CC(C)(C)c1nc2c(s1)c1nc(N)ncc1c1ccc(NS(=O)(=O)c3c(F)cccc3F)c(F)c12", "test": "enzyme activity, inhibitor, radiometric", "conditions": "1 µM", "measurement": "remaining activity", "result": "41%"}
{"Structure (SMILES)": "Cc1cc(NC(=O)c2cccc3cc(-c4cccc5[nH]nc(N)c45)ccc23)ccc1F", "test": "enzyme activity, inhibitor", "conditions": "0.1 µM", "measurement": "activity vs control", "result": "93%"}
{"Structure (SMILES)": "COc1cc(-c2cc(-c3ccc(N4CCNCC4)cc3)cnc2C)cc(OC)c1OC", "test": "enzyme activity, inhibitor", "conditions": "1 µM", "measurement": "inhibition", "result": "8%"}
{"Structure (SMILES)": "Cc1ncc([N+](=O)[O-])n1C(=NO)c1ccccc1C(F)(F)F", "test": "enzyme activity, inhibitor", "conditions": "10 µM", "measurement": "inhibition", "result": "13.9%"}
{"Structure (SMILES)": "CN(C)C(=O)Cn1cc(-c2nc([C@@](C)(c3ccc(-c4cnc(N)nc4)cc3)C3CC3)no2)cn1", "test": "cell-free assay, competition with immobilised ligand", "conditions": "1 µM", "measurement": "remaining binding", "result": "87%"}
{"Structure (SMILES)": "O=C1Nc2ccc(Cl)cc2C1=Cc1cc(Cl)c(O)c(Cl)c1", "test": "cell-free assay", "conditions": "0.5 µM", "measurement": "remaining signal", "result": "83.6%"}
{"Structure (SMILES)": "COc1cc(-c2cn(C3CCc4c(F)cccc4N(CC(F)(F)F)C3=O)nn2)ccc1-n1cnc(C)c1 (centres unmarked)", "test": "cell-free assay, competition with immobilised ligand", "conditions": "1 µM", "measurement": "remaining binding", "result": "100%"}
{"Structure (SMILES)": "O=C1NC(=O)c2cc(Nc3ccc(F)cc3)c(Nc3ccc(F)cc3)cc21", "test": "cell-free assay", "conditions": "0.5 µM", "measurement": "remaining signal", "result": "92%"}
